In general, EC50 refers to the concentration that produces a half-maximal response. By inhibition is commonly meant how much of the control response was suppressed.

The subject of one data set is HEK293T (human). In words: Cytotoxicity against human HEK293T cells at dual luciferase reporter gene assay EC50 after 24 hrs by MTS assay.
Data set [1] can be described thus: Inhibition of Wnt3A/beta-catenin signaling in HEK293 cells at 1 uM after 24 hrs by firefly/renilla dual luciferase reporter gene assay relative to vehicle-treated control. In kind it is cell-based. Also noted: scale not given: the % may be the effect or the level left. Particulars: Homo sapiens. The gist of the method:
(§1)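 HEK293T cells were co-transfected with TOPglow (or FOPglow) plus pCMV Renilla. At 20 h they were reseeded at 18×10^3/well and treated for 24 h with Wnt-3A conditioned medium (from L-Wnt-3A cells) plus analogs (0.01–20 µM; DMSO ≤0.1%). Firefly/Renilla dual-luciferase ratios were expressed as % of DMSO under Wnt-3A. EC50 was taken from sigmoidal concentration–response fits; three independent experiments.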
In general terms: In a reporter assay the amount or activity of a reporter protein is the signal.

The nature of data set [2]: Inhibition of Wnt3A/beta-catenin signaling in HEK293 cells after 24 hrs by firefly/renilla dual luciferase reporter gene assay relative to curcumin. In kind it is cell-based. Particulars: Homo sapiens. An outline of the steps:
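EC50s came from the HEK293T TOPglow/Renilla dual-luciferase assay with Wnt-3A conditioned medium and 24 h compound exposure (0.01–20 µM), using sigmoidal fits; three independent experiments.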

The nature of data set [3]: Inhibition of Wnt3A/beta-catenin signaling in HEK293 cells at 20 uM after 24 hrs by firefly/renilla dual luciferase reporter gene assay relative to vehicle-treated control. Format: cell-based. Also on record: scale not given: the % may be the effect or the level left. The following applies: Homo sapiens. The gist of the method: as §1
Data set [4] in a line: Inhibition of Wnt3A/beta-catenin signaling in HEK293 cells at 5 uM after 24 hrs by firefly/renilla dual luciferase reporter gene assay relative to vehicle-treated control. In kind it is cell-based. Also noted: scale not given: the % may be the effect or the level left. Particulars: Homo sapiens. The gist of the method: as §1
Data set [5] in a line: Inhibition of Wnt3A/beta-catenin signaling in HEK293 cells after 24 hrs by firefly/renilla dual luciferase reporter gene assay. In kind it is cell-based. The following applies: Homo sapiens, HEK293, 24 h. The gist of the method:
as §1

The nature of data set [6]: Inhibition of Wnt3A/beta-catenin signaling in HEK293 cells at 10 uM after 24 hrs by firefly/renilla dual luciferase reporter gene assay relative to vehicle-treated control. In kind it is cell-based. The following applies: Homo sapiens. Also noted: scale not given: the % may be the effect or the level left. The gist of the method: as §1
The nature of data set [7]: Inhibition of Wnt3A/beta-catenin signaling-mediated Tcf4 transcriptional activity in human HEK293T cells at dual luciferase reporter gene assay EC50 after 24 hrs by FOPglow reporter gene assay. Also on record: scale not given: the % may be the effect or the level left.
The subject of data set [8] is U2OS. In words: Downregulation of MMP9 protein expression in human U2OS cells at 1 to 5 uM after 24 hrs by Western blot analysis. In kind it is functional, cell-based. The gist of the method:
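U2OS cells were exposed to analogs or DMSO vehicle for 24 h, then total protein was collected and MMP-9 immunoblotted. Blots were repeated at least in triplicate.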
On the technique in general: Immunoblotting shows a protein as a band on a membrane.

Data set [9] is described as follows: Inhibition of Wnt3A/beta-catenin signaling in human U2OS cells assessed as reduction in nuclear beta-catenin accumulation at 5 uM after 24 hrs by Western blot analysis. Format: cell-based. The gist of the method: (§2)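 U2OS cells were pretreated with analogs for 24 h, and cytoplasmic and nuclear fractions were prepared for β-catenin immunoblotting. α-Tubulin (cytoplasmic) and lamin A/C (nuclear) were loading references. Bands were quantified by densitometry and expressed as % of DMSO-treated cells, with at least triplicate experiments.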

In data set [10] the test system is U2OS. In words: Antiinvasive activity in human U2OS cells at 1 uM after 24 hrs by matrigel assay. In kind it is functional. An outline of the steps:
(§3)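 U2OS osteosarcoma cells were pretreated with analogs for 24 h, and viability was confirmed by trypan blue. Cells were then seeded at 1.5×10^5 in serum-free medium onto inserts precoated with 30 µg Matrigel (8 µm pore), with McCoy's 5A plus 15% FBS below as chemoattractant. After 48 h of invasion, cells were fixed in 70% ethanol, stained with 0.2% crystal violet, and counted in ten random fields at 200×. Values are % of DMSO control; n=3.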

A short description of data set [11]: Inhibition of Wnt3A/beta-catenin signaling-mediated Tcf4 transcriptional activity in human U2OS cells at 1 uM after 24 hrs by FOPglow reporter gene assay. Format: cell-based. The gist of the method:
(§4)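 U2OS cells (1.0×10^5/well, 90–95% confluent) were co-transfected with TOPglow or FOPglow (0.3 µg) plus pCMV Renilla. At 20 h they were treated for 24 h with Wnt-3A conditioned medium and analogs. Firefly luciferase was normalized to Renilla and expressed as % of DMSO-treated samples; mean ± S.E.M of three independent experiments.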

Data set [12] is described as follows: Inhibition of Wnt3A/beta-catenin signaling in human U2OS cells assessed as effect on cytoplasmic beta-catenin level at 5 uM after 24 hrs by Western blot analysis. In kind it is cell-based. An outline of the steps: as §2
Data set [13] concerns U2OS. In words: Antiinvasive activity in human U2OS cells at 5 uM after 24 hrs by matrigel assay. In kind it is functional. An outline of the steps:
as §3

A short description of data set [14]: Inhibition of Wnt3A/beta-catenin signaling-mediated Tcf4 transcriptional activity in human U2OS cells at 10 uM after 24 hrs by FOPglow reporter gene assay. Format: cell-based. An outline of the steps: as §4
The nature of data set [15]: Inhibition of Wnt3A/beta-catenin signaling-mediated Tcf4 transcriptional activity in human U2OS cells at 20 uM after 24 hrs by FOPglow reporter gene assay. Format: cell-based. The gist of the method:
as §4

The nature of data set [16]: Inhibition of Wnt3A/beta-catenin signaling-mediated Tcf4 transcriptional activity in human U2OS cells at 5 uM after 24 hrs by FOPglow reporter gene assay. Format: cell-based. The gist of the method:
as §4

Calls of active or inactive are those of the source. No cut-off for these calls is given here.

Take `O=C1/C(=C/c2ccccc2)CCC/C1=C\c1ccccc1` [2,6-DIBENZYLIDENECYCLOHEXANONE]: the Activity with HEK293T (human) turned out to be 100%. The activity in [1] came out at 85.8%; in [3], 39%; in [4], 49.6%; in data set [6] it was 40.6%; in [7], 90.7%. The same compound came in with a fold change (FC) in [2] of 10.1. Also, in data set [5], a half-maximal effect (EC50) was put at 2 µM.

With `O=C1/C(=C/c2ccc(O)cc2)CC/C1=C\c1ccc(O)cc1`, the activity entry with U2OS [8] is “Active”. The inhibition result in [9] is “Active”. Moreover, the Activity with U2OS [10] is 34.8%; in the data set on HEK293T (human), 81.4%; with U2OS [13] it was 72.8%. Also, the inhibition in [11] was determined as 25.7%. Also, the activity was found to be 34.3% in data set [1]; 8% in data set [3]; 28.3% in data set [4]; 19.6% in data set [6]; 101% in data set [7]. The fold change (FC) in data set [2] came out at 50.5. Also, the inhibition result in data set [12] was “inactive”. In data set [5], this compound yielded an EC50 of 0.4 µM.

On to `O=C(/C=C/c1ccc(O)cc1)/C=C/c1ccc(O)cc1`, for which the activity entry with U2OS [8] was “Active”. In addition, the inhibition entry in data set [9] is “Active”. Further, the figures for the Activity with U2OS [10] and in the data set with U2OS [13] were 34.8% and 76.2%, respectively. Further, the inhibition in [11] came to 25.7%. The activity in [1] turned out to be 62.3%; in data set [3] it was 37.8%; in data set [4], 51.3%; in [6], 52%; in data set [7], 100%. In data set [2], this compound displayed a fold change (FC) of 6.5. For the same compound, the inhibition result in [12] was “inactive”. In data set [5], this compound gave an EC50 of 3.2 µM.

In turn, `COc1ccc(/C=C2\CCC/C(=C\c3ccc(OC)c(OC)c3)C2=O)cc1OC` displayed an Activity in the data set on HEK293T (human) of 62.1%. The activity in data set [1] is 97.7%; in [3] it was 40.8%; in [4], 64.3%; in data set [6], 62.8%; in data set [7], 104%. In [2], this compound displayed a fold change (FC) of 1.3. In [5], this compound gave an EC50 of 15.9 µM.

Turning to `COc1cc(/C=C/C(=O)CC(=O)/C=C/c2ccc(O)c(OC)c2)ccc1O` [CURCUMIN], the activity in data set [1] came out at 99.4%; in data set [3], 62.8%; in data set [4], 98.2%; in data set [6], 82.5%; in data set [7], 89.3%. Besides, the EC50 in data set [5] turned out to be 20.7 µM. Besides, the inhibition in data set [14] was determined as 27.1%; in data set [15], 59.4%. The Activity with U2OS [13] came out at 29%.

On to `COc1ccc(/C=C2\CCC/C(=C\c3ccc(OC)c(O)c3)C2=O)cc1O`, for which, in the data set with U2OS [8], the activity result is “Active”. Besides, the inhibition entry in data set [9] was “Active”. Moreover, the figures for the Activity with U2OS [10], in the data set with HEK293T (human) and in the data set with U2OS [13] were 34.8%, 91.6% and 81.6%, respectively. The inhibition in data set [11] was 25.7%. Besides, the activity in data set [1] is 37.3%; in data set [3] it was 21.4%; in data set [4] it was 27.7%; in data set [6], 24.7%; in data set [7], 93.8%. The compound also came in with a fold change (FC) in data set [2] of 59.7. The inhibition entry in data set [12] was “inactive”. In addition, the midpoint of the response in data set [5], the EC50, lay at 0.3 µM.

In the data set with HEK293T (human), `O=C1/C(=C/c2ccccc2F)CCC/C1=C\c1ccccc1F` had an Activity of 87%. Further, the activity was found to be 57.7% in data set [1]; 20.9% in data set [3]; 21.9% in [4]; 14.5% in data set [6]; 93% in data set [7]. The fold change (FC) in [2] came out at 22.8. In addition, in [5], the EC50 was 0.9 µM.

Turning to `COc1ccc(/C=C2\CC/C(=C\c3ccc(OC)c(O)c3)C2=O)cc1O`, the inhibition entry in [9] and in [12] was “inactive” throughout. The Activity in the data set on HEK293T (human) came to 86.9%. The inhibition in [11] came out at 25.7%. Also, the activity in data set [1] turned out to be 52.6%; in data set [3] it was 39.2%; in data set [4], 45%; in data set [6] it was 39.5%; in data set [7] it was 110%. Further, the fold change (FC) in data set [2] is 40.4. This compound yielded a 50% effective concentration (EC50) in data set [5] of 0.5 µM.

As for `COc1ccc(/C=C/C(=O)/C=C/c2ccc(OC)c(O)c2)cc1O`, the inhibition result in [9] and in data set [12] was “inactive” throughout. This compound yielded an Activity in the data set on HEK293T (human) of 86.6%. Moreover, the activity in data set [1] amounted to 82.5%; in data set [4], 38.8%; in data set [6], 34.4%; in data set [7], 105%. Also, in data set [2], the fold change (FC) amounted to 11.2. In data set [16], this compound came in with an inhibition of 49.4%. For the same compound, in data set [5], it took 1.8 µM to reach a half-maximal effect (EC50).

As for `O=C1/C(=C/c2ccc(O)cc2)CCC/C1=C\c1ccc(O)cc1`, the inhibition result in data set [9] and in data set [12] was “inactive” each time. Also, in data set [11], the inhibition came out at 25.7%. Also, the activity amounted to 51.9% in [1]; 16.7% in data set [3]; 26.9% in data set [4]; 26.3% in [6]; 85.1% in data set [7]. For the same compound, the fold change (FC) in data set [2] was 25.8. In [5], this compound registered an EC50 of 0.8 µM.

With `O=C1/C(=C/c2ccccc2)CC/C1=C\c1ccccc1`, the Activity with HEK293T (human) is 83.5%. The activity is 82.7% in data set [1]; 18.4% in data set [3]; 41.5% in data set [4]; 25.3% in [6]; 82.9% in data set [7]. In addition, the fold change (FC) in data set [2] is 6.7. The compound also showed an EC50 in [5] of 3.1 µM.

Turning to `COc1ccc(/C=C/C(=O)c2ccc(OC)c(O)c2)cc1O`, in the data set on HEK293T (human), the Activity stood at 87.2%. Also, the activity came to 95.7% in [1]; 25.7% in data set [3]; 53.9% in data set [4]; 42% in [6]; 131% in data set [7]. The fold change (FC) in [2] turned out to be 5.3. Also, the EC50 in [5] was determined as 3.9 µM.
